bCat KO growth = primary screen for growth suppressors in beta-catenin knockout HCT116 cells (colon tumor, human) | HCT116 beta-catenin knockout viability, CellTiter-Glo, 60 h; active compounds read low | viability, % at 10 µM | 140,000 tested, 1.5% active | AID 818, 2007;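 active = viability at or under a set limit, the compound median less 4 SD, cut at about 6% in these data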
HCT116 PTEN-null = growth suppression of PTEN-null HCT116, primary screen, cell-based, CellTiter-Glo; HCT116 PTEN-null viability, 60 h; active compounds read low; viability, % at 10 µM; 140,000 tested, 1.2% active;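 active = viability at or below a set limit, 4 SD under the median of all tested compounds, cut at about 3.7% in these data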;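 also: PTEN knockout HCT116 line with beta catenin targeted HCT116 as companion control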
HUVEC inhibit = inhibitors of HUVEC proliferation, primary screen, cell-based, 384-well. CellTiter-Glo luminescence, 72 h; active compounds read low. viability, % at 10 µM (by protocol). AID 648, 2007. 86,000 tested, 1.1% active;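 active = viability at or below 30%; inactive = viability above 30%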
H69AR growth 86K = proliferation blockers of H69AR lung cancer cells, primary screen, cell-based, human, 86K library; H69AR lung tumor viability, ATP luminescence, 72 h; active compounds read low; viability, % at 10 µM; 85,000 tested, 6% active; AID 598, 2007;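 active = viability at or below 40%; inactive = viability above 40%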;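 also: multidrug resistant small cell line overexpressing MRP-1 efflux transporter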
Fibroblast inh = antiproliferative effect on LL 47 fibroblasts – human, LL 47 cells, CellTiter-Glo luminescence, primary screen; 85,000 tested, 1.1% active; viability, % at 10 µM; AID 719, 2007; LL 47 human lung fibroblast viability, ATP luminescence; active compounds read low;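 active = viability at or below 50% in the single dose screen; inactive = viability above 50%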;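 also: compound exposure lasted 72 h before the ATP readout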
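Material: human LL 47 lung fibroblast cells; quantity: 1,150 cells/well; medium: IMEM plus 15% FBS; doses: 0.1% DMSO in all compound wells; timing: overnight attachment after seeding, then 72 h compound exposure at 37 °C; detection: CellTiter-Glo luminescence; measure: % viability of median cell-only signal; controls: cell-only wells, no compound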
Numbers stand for hits; i = inactive; nt = no result given. Only a selection was taken, and hits are over-represented in it overall.

SMILES	bCat KO growth	HCT116 PTEN-null	HUVEC inhibit	H69AR growth 86K	Fibroblast inh
Cc1cc(C)n(-c2nc3c(c(=O)[nH]c(=O)n3C)n2CCc2ccccc2)n1	i	i	i	24.1	i
C/C(=N\NC(=O)C1COc2ccccc2O1)c1ccc(C)o1 (configuration not stated)	i	i	nt	nt	nt
CC(C)(C)n1nnnc1C(c1cc2cc3c(cc2[nH]c1=O)OCCO3)N1CCSCC1 (configuration not stated)	i	i	i	i	i
COc1ccc(CC/C(C)=N\NC(N)=O)cc1	i	i	nt	nt	nt
COc1cc2c(cc1OC)CN(C(=O)c1cc3ccccc3oc1=O)CC2	i	i	i	23.6	nt
Cc1cccc(C(=O)NNC2=C(C(=O)C(F)(F)F)CCC2)c1O	i	i	i	25	i
Cc1[nH]c2ccccc2c1/C=N/NC(=O)C1CC1(c1ccccc1)c1ccccc1 (configuration not stated)	2.7	3.4	nt	nt	nt
COc1ccccc1N1CCN(Cc2cc(Br)c(O)c3ncccc23)CC1	2.2	2.1	i	20	3.2
C/C(=N\NC(=O)C1COc2ccccc2O1)c1ccccn1 (configuration not stated)	5.0	i	nt	nt	nt
O=C(NCc1ccco1)c1nn2c(C(F)(F)F)cc(-c3cccs3)nc2c1Br	i	i	i	32	i
Cc1ccc(-c2nc(NC(=O)c3nn(C)cc3[N+](=O)[O-])sc2C)cc1C	1.6	1.4	nt	nt	nt
Cc1ccc(S(=O)(=O)N2CCC(=O)N(C(COCc3cccc(C(F)(F)F)c3)C(C)C)CC2)cc1 (configuration not stated)	i	i	nt	nt	nt
CCC1(C)N=C(c2ccc3c(c2)OCO3)CC(c2ccccc2O)N1 (configuration not stated)	i	i	24.9	2.1	i
Cc1ccc(-c2nc(NC(=O)c3nn(C)cc3[N+](=O)[O-])sc2C)cc1	1.4	1.4	nt	nt	nt
Oc1ccccc1-c1cc(-c2ccccc2Cl)[nH]n1	i	i	25	22	i
COc1ccccc1-c1c(C)nn2c(C)cc(C)nc12	i	i	i	i	i
COc1ccc(-c2nc3scc(-c4ccccc4)n3n2)cc1	i	i	i	31.4	i
Cc1ccc(NC(=O)c2ccccc2NS(=O)(=O)c2ccc(Cl)s2)cc1S(=O)(=O)N1CCOCC1	i	i	nt	nt	nt
Cc1cccc2c1NC(=O)C2(c1ccc(O)cc1)c1ccc(O)cc1	i	i	nt	nt	nt
COc1ccc(CN(Cc2cc3ccc(C)cc3[nH]c2=O)Cc2nnnn2C2CCCC2)cc1	i	i	i	25	i
CC1CCCN(Cc2cccc(Oc3ccccc3)c2)C1 (configuration not stated)	i	i	i	i	i
CCN(CC)c1ccc(C2Nc3cccc4cccc(c34)N2)c(O)c1	nt	nt	i	19	i
CN1CCc2c(sc3c2C(=O)NC(c2cn(Cc4ccccc4)c4ccccc24)N3)C1 (configuration not stated)	i	i	i	3.4	i
c1ccc(-c2nc3nonc3nc2-c2ccccc2)cc1	2.3	2.4	i	1.9	17
Fc1ccc(CNC(=S)NC2CCCC2)cc1	i	i	nt	nt	nt
SMILES	bCat KO growth	HCT116 PTEN-null	HUVEC inhibit	H69AR growth 86K	Fibroblast inh
Cc1cc2c(N=O)c(NO)ccc2[nH]1	4.7	i	i	nt	1.9
CCOC(=O)N1CCN(C(=O)CSc2cc(C)nc3c(-c4ccccc4OC)c(C)nn23)CC1	i	i	i	38.6	i
OCCN1CCN(Cc2cc(Cl)c3cccnc3c2O)CC1	i	i	i	37	i
CC(C)OC(=O)c1ccc(NC(=O)c2ccco2)cc1	i	i	i	i	i
Cc1cc(C)c2nc(NNC(=O)c3ccc(S(=O)(=O)N4CCc5ccccc5C4)cc3)sc2c1	4.0	i	nt	nt	nt
COc1ccc(C(=O)/C=C/c2ccc(N3CCCCC3)c([N+](=O)[O-])c2)cc1	i	i	nt	nt	nt
O=C(N/N=C\c1cn(-c2ccccc2)nc1-c1ccccc1)c1ccc(Br)o1	i	i	nt	nt	nt
COC(=O)c1[nH]c2cc(OC)ccc2c1NC(=O)CN1CCN(c2cccc(C)c2)C(C)C1 (configuration not stated)	i	i	i	15	i
Cc1c(NC(=O)c2cc3nc(-c4ccc(Br)cc4)cc(C(F)(F)F)n3n2)c(=O)n(-c2ccccc2)n1C	i	i	i	0.6	46.2
CCN(CC)c1ccc(C(=O)OCc2cc(=O)oc3cc(O)ccc23)cc1	0.9	0.2	nt	nt	nt
COC(=O)C1=CN(CC2CCCO2)C=C(C(=O)OC)C1c1ccsc1 (configuration not stated)	i	i	i	i	i
O=S(=O)(Nc1ccc(-c2csc(-c3ccccc3)n2)cc1)c1ccc(F)cc1	i	i	nt	nt	nt
Cc1ccc(S(=O)(=O)c2c(C)nn(-c3ccccc3)c2OC(=O)c2ccc(Br)o2)cc1	i	i	nt	nt	nt
COc1ccc(C2NCCc3c2[nH]c2ccccc32)cc1COc1ccc(F)cc1 (configuration not stated)	1.2	0.9	nt	nt	nt
Cc1ccc(OCC(=O)Nc2oc(-c3ccccc3)c(-c3ccccc3)c2C#N)cc1	nt	nt	i	28	i
Cc1ccc(N(C)C(=O)N2CCN(S(=O)(=O)c3c(C)cc(C)cc3C)CC2)cc1	i	nt	i	i	i
Clc1c(-c2ccccc2)nnn1-c1ccccc1	i	i	nt	nt	nt
O=C(CN1C2=NCCN2c2ccccc21)C12CC3CC(CC(C3)C1)C2	i	i	i	35	i
CC1OC(Oc2ccc3ccc(=O)oc3c2-c2c(O)ccc3cc(Oc4ccc5ccc(=O)oc5c4)c(=O)oc23)C(O)C(O)C1O (configuration not stated)	i	i	nt	nt	nt
CCOc1ccccc1NC(=O)/C=C/c1ccccc1[N+](=O)[O-]	i	i	nt	nt	nt
CCC(=O)Nc1ccccc1Sc1ncnc2scc(-c3ccccc3)c12	i	i	nt	nt	nt
Cc1cc(NC(=O)COC(=O)c2ccc(S(=O)(=O)N3CCCc4ccccc43)cc2)no1	i	i	i	23	i
CCOC(=O)C/C(C)=N/NC(=O)C1CC1(c1ccccc1)c1ccccc1 (configuration not stated)	i	i	nt	nt	nt
CCCCNC(=S)N/N=C1\C(=O)c2cccc3cccc1c23	i	i	nt	nt	nt
CCCCCCNS(=O)(=O)c1ccc(NC(=O)C2CCCO2)cc1 (configuration not stated)	i	i	nt	nt	nt
SMILES	bCat KO growth	HCT116 PTEN-null	HUVEC inhibit	H69AR growth 86K	Fibroblast inh
CCOC(=O)C1=C(C)N(CCCC(=O)NCc2ccc3c(c2)OCO3)C(=O)NC1c1ccc(Br)cc1 (configuration not stated)	i	i	nt	nt	nt
CCC(CC)C(=O)OCC(=O)Nc1cc(OC)c([N+](=O)[O-])cc1C	i	i	nt	nt	nt
Cc1cccc(C(=O)NC(=S)NNC(=O)COc2c(C)cccc2C)c1	i	i	nt	nt	nt
O=C(Nc1ccc(Cl)cc1)NC1CCCCC1Cc1ccco1 (configuration not stated)	i	i	i	6.6	i
Cc1ccnc(N2C(=O)CSC2c2ccc(Cl)cc2)c1 (configuration not stated)	i	i	nt	nt	nt
C=CCn1c(SCC(=O)NC(=O)c2cccc([N+](=O)[O-])c2)nnc1-c1ccccc1	i	i	nt	nt	nt
CCCC1CCc2c(sc(NC(=O)OCC)c2C#N)C1 (configuration not stated)	i	i	i	28	i

Compound activity deposited in PubChem by SRMLSC.
